Reference: ChEMBL document CHEMBL4261627, “Design, synthesis and anti-melanogenic effect of cinnamamide derivatives” (Bioorg Med Chem, 2018)

tested on: B16-F10; assay: Cytotoxicity against mouse B16F10 cells up to 25 uM after 24 hrs by WST8 assay; format: cell-based; conditions: b16-f10, 24 h
Procedure, shortened: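 B16F10 cells (from DMEM/10% FBS culture) were seeded at 1x10^4 cells/well and held 24 h at 37 °C, 5% CO2. Compound (0, 5, 10, 25 µM) was added for a further 24 h. WST-8 reagent was then applied for 30 min to 2 h at 37 °C and OD read at 450 nm. Viability expressed as % of control; triplicate.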

With `O=C(/C=C/c1ccc(O)cc1O)N1CCCCC1` as the molecule, how does the Activity read?
Its Activity is “Non-Toxic”.

Which Activity does the source give for `COc1cc(/C=C/C(=O)N2CCCCC2)ccc1O` here?
The Activity was “Non-Toxic”.

With `O=C(/C=C/c1ccc(O)cc1O)N1CCCC1` as the molecule, how does the Activity read?
Its Activity is “Non-Toxic”.

target: T1, Tyrosinase (Mus musculus) (UniProt P11344); assay: Inhibition of tyrosinase in alpha-MSH stimulated mouse B16F10 cells using L-dopa as substrate pretreated for 24 hrs followed by substrate addition and measured after 30 mins; conditions: not given
T1 sequence (whole entry): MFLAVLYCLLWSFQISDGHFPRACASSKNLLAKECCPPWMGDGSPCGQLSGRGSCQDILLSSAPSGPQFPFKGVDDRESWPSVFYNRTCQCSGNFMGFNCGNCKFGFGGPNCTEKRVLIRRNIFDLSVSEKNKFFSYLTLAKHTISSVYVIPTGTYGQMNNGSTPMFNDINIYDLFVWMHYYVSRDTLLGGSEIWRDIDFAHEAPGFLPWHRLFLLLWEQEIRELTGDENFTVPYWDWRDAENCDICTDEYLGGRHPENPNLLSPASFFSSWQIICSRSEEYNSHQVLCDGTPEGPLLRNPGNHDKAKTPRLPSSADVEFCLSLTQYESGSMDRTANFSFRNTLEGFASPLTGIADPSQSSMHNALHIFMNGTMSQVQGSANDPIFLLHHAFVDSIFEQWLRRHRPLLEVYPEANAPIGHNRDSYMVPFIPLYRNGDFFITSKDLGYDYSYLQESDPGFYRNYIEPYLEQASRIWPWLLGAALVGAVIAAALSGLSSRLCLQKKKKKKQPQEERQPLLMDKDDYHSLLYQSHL
Procedure, shortened: (§1)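 Cells were lysed in pH 6.8 phosphate buffer with 0.1 mM PMSF and 1% Triton X-100, frozen at −80 °C, and spun. Supernatant (80 µL) was incubated with 20 µL of 10 mM L-dopa at 37 °C for 30 min and read at 500 nm. Triplicate.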

For `COc1cc(/C=C/C(=O)N2CCCCC2)ccc1O`, which inhibition is on record?
The inhibition was “Dose-dependent effect”.

Which inhibition does the source give for `O=C(/C=C/c1ccc(O)cc1O)N1CCCC1` here?
Its inhibition is “Dose-dependent effect”.

target: T1, Tyrosinase (Mus musculus); assay: Inhibition of tyrosinase in alpha-MSH stimulated mouse B16F10 cells at 10 uM using L-dopa as substrate pretreated for 24 hrs followed by substrate addition and measured after 30 mins; conditions: not given; procedure, shortened: as §1

For `O=C(/C=C/c1ccc(O)cc1O)N1CCCCC1`, which inhibition is on record?
The inhibition was 23.3%.

Which inhibition does the source give for `COc1cc(/C=C/C(=O)N2CCCCC2)ccc1O` here?
The inhibition was 44%.

For `O=C(/C=C/c1ccc(O)cc1O)N1CCCC1`, which inhibition is on record?
Its inhibition is 38.3%.

tested on: B16-F10; assay: Antimelanogenic activity in mouse B16F10 cells assessed as inhibition of alpha-MSH-stimulated melanin synthesis at 25 uM measured after 24 hrs; format: functional; conditions: B16-F10, 24 h
Procedure, shortened: (§2)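 B16F10 cells were seeded at 5x10^4 cells/well and grown 24 h at 37 °C in 5% CO2. […] After PBS washes, melanin was dissolved in 1 N NaOH and read as absorbance at 405 nm. Triplicate, mean ± SEM.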

With `O=c1cc(CO)occ1O` [KOJIC ACID] as the molecule, how does the inhibition at 25 µM read?
The inhibition at 25 µM was 37.6%.

For `O=C(/C=C/c1ccc(O)cc1O)N1CCCCC1`, which inhibition at 25 µM is on record?
Its inhibition at 25 µM is 61.8%.

With `COc1cc(/C=C/C(=O)N2CCCCC2)ccc1O` as the molecule, how does the inhibition at 25 µM read?
The inhibition at 25 µM was 72.7%.

With `O=C(/C=C/c1ccc(O)cc1O)N1CCCC1` as the molecule, how does the inhibition at 25 µM read?
Its inhibition at 25 µM is 78.3%.

tested on: B16-F10; assay: Antimelanogenic activity in mouse B16F10 cells assessed as inhibition of alpha-MSH-stimulated melanin synthesis at 10 uM measured after 24 hrs; format: functional, cell-based; conditions: not given; procedure, shortened: as §2

With `O=C(/C=C/c1ccc(O)cc1O)N1CCCCC1` as the molecule, how does the inhibition read?
Its inhibition is “Dose-dependent effect”.

For `COc1cc(/C=C/C(=O)N2CCCCC2)ccc1O`, which inhibition is on record?
The inhibition was “Dose-dependent effect”.

Which inhibition does the source give for `O=C(/C=C/c1ccc(O)cc1O)N1CCCC1` here?
The inhibition was “Dose-dependent effect”.

tested on: not listed separately; assay: Antioxidant activity assessed as DPPH-radical scavenging activity at 1 mM incubated for 30 mins under dark condition; format: functional; conditions: not given
Procedure, shortened: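 DPPH (0.2 mM in methanol, 180 µL) was mixed with 20 µL of compound from a 10 mM DMSO stock, giving 1 mM final. The mix was kept in the dark for 30 min and read at 517 nm, with L-ascorbic acid as reference. % scavenging = (Ac−As)/Ac × 100 against untreated control. Triplicate, mean ± SD.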

For `COc1ccc(/C=C/C(=O)N2CCCC2)cc1O`, which inhibition is on record?
Its inhibition is 34.2%.

With `COc1ccc(/C=C/C(=O)N2CCCCC2)cc1O` as the molecule, how does the inhibition read?
The inhibition was 37.6%.

For `O=C(/C=C/c1ccc(O)cc1)N1CCCC1`, which inhibition is on record?
Its inhibition is 3.51%.

For `O=C(/C=C/c1ccc(O)cc1)N1CCCCC1`, which inhibition is on record?
The inhibition was 0.91%.

For `O=C(/C=C/c1ccc(O)cc1O)N1CCCCC1`, which inhibition is on record?
The inhibition was 30.7%.

With `O=C(/C=C/c1ccc(O)c(O)c1)N1CCCC1` as the molecule, how does the inhibition read?
Its inhibition is 83.2%.

For `O=C(/C=C/c1ccc(O)c(O)c1)N1CCCCC1`, which inhibition is on record?
The inhibition was 82.8%.

Which inhibition does the source give for `COc1cc(/C=C/C(=O)N2CCCC2)ccc1O` here?
Its inhibition is 82.1%.

Which inhibition does the source give for `COc1cc(/C=C/C(=O)N2CCCCC2)ccc1O` here?
The inhibition was 80.7%.

Which inhibition does the source give for `O=C1O[C@H]([C@@H](O)CO)C(O)=C1O` here?
The inhibition was 84.6%.

With `O=C(/C=C/c1ccc(O)cc1O)N1CCCC1` as the molecule, how does the inhibition read?
Its inhibition is 22.3%.

target: T1, Tyrosinase (Mus musculus); conditions: 400 uM

With `OC[C@H]1O[C@@H](Oc2ccc(O)cc2)[C@H](O)[C@@H](O)[C@@H]1O` as the molecule, how does the inhibition read?
The inhibition was 51.7%.
